An excerpt weighted towards active compounds, which were near 3.7% of everything screened.
KCNK9 inh = KCNK9 potassium channel inhibitors, primary screen, HEK293 cells, thallium flux | B-score at 10 µM | 310,000 tested, 1.2% active | Potassium channel subfamily K member 9 (Homo sapiens), Q9NPC2 | FluxOR thallium flux fluorescence; stronger effect = lower value;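 active = ratio B-score over 3 SD below the library mean, with starting fluorescence within 5 SD of its mean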;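 note: negative B-score means less thallium flux so channel inhibition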
Kir21 block = inhibitors of mouse Kir2.1 inward-rectifier potassium channel; B-score at 10 µM; 310,000 tested, 0.85% active; HEK293-Kir2.1, FluxOR thallium flux fluorescence; stronger effect = lower value; AID 1672, 2009;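 active = fluorescence ratio B-score at or below minus 3 SD of library scores, with starting-brightness B-score within 2 SD, cut at about -4.2 in these data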;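 note: channel flux triggered by added potassium and thallium sulfate stimulus; B-score of peak minus minimum fluorescence over baseline after thallium stimulus; more negative B-score means stronger Kir2.1 block with less thallium influx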
KCNQ1 pot = potentiators or activators of KCNQ1 channel, primary screen, cell-based, thallium flux, high-throughput; Potassium voltage-gated channel subfamily KQT member 1 (Homo sapiens), P51787; CHO-K1 KCNQ1, thallium flux FluxOR fluorescence; stronger effect = higher value; B-score at 10 µM; AID 2648, 2010; 310,000 tested, 0.35% active;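 active = fluorescence ratio B-score, a plate-corrected score, at least three library SD, with initial intensity B-score within 5 SD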
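Medium – assay buffer, equal DMSO in all wells · Material – CHO-K1 cell line with stable KCNQ1 potassium channel expression · Signal – kinetic FluxOR thallium fluorescence, 10-s 1-Hz baseline, 110-s post-stimulus read · Compound – single concentration per compound, DMSO matched to controls · Schedule – 37 °C overnight plating, 90-min dark dye load, 20-min compound pretreatment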
KCNK3 inh = human KCNK3 channel inhibitors, primary screen, CHO cells, FluxOR thallium flux, B-score. FluxOR fluorescence; stronger effect = lower value. B-score at 10 µM. 340,000 tested, 0.84% active. AID 602410, 2012;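 active = B-score under library mean minus 4 SD, starting fluorescence ratio at most library mean plus 5 SD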;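 note: more negative B-score means stronger inhibition of thallium flux through KCNK3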
Target sequence (O14649 whole entry, looked up): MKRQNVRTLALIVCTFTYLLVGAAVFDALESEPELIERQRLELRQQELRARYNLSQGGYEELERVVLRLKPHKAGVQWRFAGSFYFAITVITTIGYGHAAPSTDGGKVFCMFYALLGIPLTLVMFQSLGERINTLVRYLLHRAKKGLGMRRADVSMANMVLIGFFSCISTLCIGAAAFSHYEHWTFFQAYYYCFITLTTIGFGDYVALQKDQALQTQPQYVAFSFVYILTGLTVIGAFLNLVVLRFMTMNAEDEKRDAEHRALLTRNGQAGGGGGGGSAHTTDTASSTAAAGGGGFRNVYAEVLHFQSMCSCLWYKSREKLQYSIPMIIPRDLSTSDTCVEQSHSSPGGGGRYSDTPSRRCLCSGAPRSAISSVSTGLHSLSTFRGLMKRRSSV
KCNQ1 inh = inhibitors of human KCNQ1 channel, primary screen, cell-based, thallium flux, high-throughput; Potassium voltage-gated channel subfamily KQT member 1 (Homo sapiens), P51787; CHO-K1 KCNQ1, FluxOR thallium flux fluorescence; stronger effect = higher value; B-score at 10 µM; 310,000 tested, 1.3% active;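 active = compounds whose thallium flux B-score, printed positive for inhibition, exceeds three library SD while starting fluorescence stays within three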;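 note: channel opened by potassium depolarization with thallium stimulus after 20 min compound exposure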
hERG rescue = hERG rescue from dofetilide block, primary screen, cell-based, CHO-hERG, FluxOR thallium flux, dofetilide IC70; Voltage-gated inwardly rectifying potassium channel KCNH2 (Homo sapiens), Q12809; dofetilide IC70 present; activation (rescue from dofetilide block), less the hit threshold, % at 10 µM; 310,000 tested, 0.51% active; AID 1511, 2009;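 active = activation above the mean of controls blocked by dofetilide plus 5 SD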;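 note: thallium influx through hERG after potassium depolarization seen as dye fluorescence rise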
KCNK9 inh conf = KCNK9 potassium channel inhibitors, confirmation, HEK293 cells, thallium flux, duplicate; 4,900 tested, 43% active; inhibition, % at 10 µM; shares compounds with KCNK9 inh; FluxOR thallium flux fluorescence;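 active = thallium signal inhibited by more than 5 SD of the compound-free buffer control wells, on both duplicate plates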;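 note: 0% = assay buffer control wells without compound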
Kir2-1 spec = mouse Kir2.1 channel inhibition, confirmation, selectivity assay for KCNK9 modulator project, cell-based, HEK293, thallium flux; shares compounds with KCNK9 inh; Kir2.1 cells, FluxOR thallium flux fluorescence; inhibition, % at 10 µM; 4,900 tested, 4% active; AID 492993, 2010;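 active = thallium signal drop more than 5 SD beyond the mean of the no-compound control wells, seen in both duplicate plates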;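 note: signal is fluorescence rise after thallium addition divided by baseline fluorescence; plate controls were assay buffer only for no effect and full block by chlorpromazine control for full effect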
HEK293 Tl ctr = thallium flux in non-induced HEK293 cells, confirmation, counter-screen for KCNK9 inhibitor project, cell-based, second counter screen, non-induced KCNK9-HEK293; shares compounds with KCNK9 inh; FluxOR thallium flux; inhibition, % at 10 µM; 4,900 tested, 40% active; AID 492997, 2010;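 active = thallium signal drop beyond 5 SD of the untreated control mean, on both duplicate plates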;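 note: plate controls were buffer only IC0 wells for no effect and SID17386958 at its maximal inhibitory level for full effect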
Active calls of the source: *; i = inactive; x = no result shown.

SMILES | KCNK9 inh | Kir21 block | KCNQ1 pot | KCNK3 inh | KCNQ1 inh | hERG rescue | KCNK9 inh conf | Kir2-1 spec | HEK293 Tl ctr
COc1ccc(CN2CCCC(C(=O)c3cccc(Cl)c3)C2)cc1 (stereo not drawn) | i | -8.8* | i | i | i | -9 | i | 32%* | i
O=c1[nH]c(O)c(C=Nc2ccc(Cl)c(C(F)(F)F)c2)c(=O)[nH]1 | i | 0 | i | i | i | -7 | x | x | x
Oc1cc2c(cc1CN1CCN(c3ccc(F)cc3)CC1)OCO2 | i | 0.21 | i | i | i | -9 | x | x | x
c1ccc(CCCN2CCN(CCOC(c3ccccc3)c3ccccc3)CC2)cc1 | i | -2.2 | i | i | i | -17 | i | i | i
O=C(c1ccc(Cl)cc1)C1CCCN(Cc2cccc3cnccc23)C1 (stereo not drawn) | i | -1.4 | i | i | i | -26 | i | i | i
CCCCC/C(=N/O)c1c(C)[nH]c2ccccc12 | i | -1.7 | i | i | i | -4 | x | x | x
CC1C=CCCC12C(=O)NC(=O)NC2=O (stereo not drawn) | x | x | x | i | x | x | x | x | x
O=C(COc1ccccc1)c1cn(Cc2ccccc2)c2ccccc12 | -10* | -3.3 | i | i | i | -9 | 52%* | i | 53%*
Cc1ccccc1NC(=NCCCN1CC1)Nc1ccccc1C | x | x | x | i | x | x | x | x | x
CCCCN(Cc1ccccc1)C1CCN(CCc2ccccc2)CC1 | i | -0.39 | i | i | i | -8 | i | i | i
Cc1ccc(-c2cc(-c3ccccc3)cc(-c3ccccc3)[n+]2-c2ccccc2)cc1 | -9.2* | -9.7* | i | i | i | -46 | 75%* | 79%* | 34%*
Cc1ccc(/C=C2\C(=O)NC(=S)N(c3ccc(F)cc3)C2=O)o1 | i | -2.4 | i | i | i | 0 | x | x | x
CCCCSC1=NN1c1nc(N)nc(C)c1CC | i | -0.44 | i | i | i | -5 | x | x | x
O=c1c(C=NCc2cccs2)c(O)n(C2CCCCC2)c(=O)n1C1CCCCC1 | i | 0.35 | i | i | i | -7 | i | i | i
O=C(CN1C(=O)CN=C(c2ccccc2Cl)c2cc(Cl)ccc21)NCc1ccco1 | i | -0.75 | i | i | i | -2 | x | x | x
CCCOC(=O)Nc1ccc([As](=O)(O)O)cc1NC(=O)OCCC | i | -0.21 | i | i | i | -3 | x | x | x
O=C(c1cc(F)ccc1F)C1CCCN(Cc2ccc3nonc3c2)C1 (stereo not drawn) | i | 0.24 | i | i | i | -5 | i | i | i
O=C(c1ccccc1F)c1cn(Cc2ccc(F)cc2)c2ccccc12 | -8.7* | 0.62 | i | i | i | -6 | 50%* | i | 34%*
COc1cccc(C(=O)C2CCCN(Cc3ccc4nonc4c3)C2)c1 (stereo not drawn) | i | -0.38 | i | i | i | -8 | i | i | i
Cc1ccc(-c2cc(-c3ccc(C)cc3)[n+](-c3ccccc3)c(-c3ccc(C)cc3)c2)cc1 | -19* | -12* | i | -18* | 9* | -39 | 76%* | 84%* | i
CCCCn1c(=O)c(C=Nc2ccc(Cl)cc2)c(O)n(Cc2ccco2)c1=O | i | 1.5 | i | i | i | -2 | i | i | i
Fc1ccc(CCNCc2ccc(Cl)c(Cl)c2)cc1 | i | -6.2* | i | i | i | -8 | x | x | x
CC(CCc1ccccc1)NC(C)C(O)c1ccc(O)cc1 (stereo not drawn) | i | -1.6 | i | i | i | -5 | x | x | x
COc1ccc(CN2CCCC(C(=O)c3ccccc3SC)C2)cc1O (stereo not drawn) | i | 0 | i | i | i | -20 | x | x | x
Nc1cccc2c1Cc1cc([N+](=O)[O-])ccc1-2 | x | x | x | i | x | x | x | x | x
SMILES | KCNK9 inh | Kir21 block | KCNQ1 pot | KCNK3 inh | KCNQ1 inh | hERG rescue | KCNK9 inh conf | Kir2-1 spec | HEK293 Tl ctr
Nc1ccc(CCN2CCCC2)cc1 | i | 0.76 | i | i | i | -2 | x | x | x
CCN(CC)c1ccc(CC2C(=O)N(C)C(=O)N(C)C2=O)cc1 | i | -2.4 | i | i | i | -10 | i | i | i
O=C(c1ccc(Cl)cc1)C1CCCN(Cc2ccc3c(c2)OCCO3)C1 (stereo not drawn) | i | -1.4 | i | i | i | -8 | i | i | i
CCC/C=N/O | x | x | x | i | x | x | x | x | x
Cc1ccc2c(c1)C1CN(C)CCC1N2C(=S)Nc1cccnc1 (stereo not drawn) | i | 0.84 | i | i | i | -11 | x | x | x
COc1ccc(CCNCc2ccc(Br)cc2)cc1OC | i | -1.6 | i | i | i | -2 | x | x | x
COc1cccc(CNCCc2ccccc2)c1OC | i | 1.9 | i | i | i | -8 | x | x | x
Cc1ccc(NC(=O)CCNC(=O)N2C[C@H]3C[C@@H](C2)c2cccc(=O)n2C3)c(C)c1 | i | 0.17 | i | i | i | -7 | x | x | x
CC(Cc1ccccc1)N1Cc2ccccc2C1 (stereo not drawn) | i | 1.7 | i | i | i | -10 | x | x | x
COc1ccccc1CN1CCN(C(=O)COc2ccc3ccccc3c2)CC1 | i | -6.2 | i | i | i | -5 | i | 33%* | i
Cc1cccc(C2=NCC(=O)N(CC(=O)NCc3ccco3)c3sc4c(c32)CCCC4)c1 | -11* | -2 | i | i | i | -7 | 41%* | i | 30%*

Screening data from PubChem BioAssay.
